Here are results for 7 compounds from ChEMBL document CHEMBL1143602, “Evaluation of 8-arylsulfanyl, 8-arylsulfoxyl, and 8-arylsulfonyl adenine derivatives as inhibitors of the heat shock protein 90” (J Med Chem, 2005).

pEC50, pIC50: −log10 of the molar value. Several values for one entry are separate records, joined by “and”; a condition that tells them apart may be missing. Identical values can stand only once.

Assay [1] has as its target T1, Heat shock protein HSP 90-alpha (Homo sapiens, UniProt P07900). Nature of the assay: Effective concentration against heat shock protein HSP90-alpha in SKBr3 cells. The class given is functional, cell-based.
Assay [2] concerns RPTEC. Nature of the assay: Inhibitory concentration of compound against human renal proximal tubular epithelial cells (RPTEC) was determined. In kind it is functional, cell-based. Summed up: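 Pre-seeded normal human renal proximal tubular epithelial cells were equilibrated 3 h at 37 °C, 5% CO2, then given fresh medium. Cells were treated with drug or DMSO for 72 h.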
The next assay addresses Heat shock protein HSP90 (Homo sapiens, UniProt P07900+P08238). As to the kind of experiment: Inhibition of Hsp90 protein as degradation of HER2 kinase in SKBr3 cells. In kind it is functional, cell-based.
Assay [3] deals with T1, Heat shock protein HSP 90-alpha. As to the kind of experiment: Effective concentration against heat shock protein HSP90-alpha in MDA-MB-468 cells. In kind it is functional, cell-based.
Assay [4] deals with Heat shock protein HSP 90-alpha (Mus musculus, UniProt P07901). As to the kind of experiment: Displacement of 5 nM GM-BODIPY from mouse heat shock protein HSP90-alpha.
The test system of assay [5] is RPTEC. As to the kind of experiment: Selective inhibition for renal proximal tubular epithelial cells (RPTEC) to that of SKBr3 cells. The class given is functional, Homo sapiens.
In another assay the test system is SK-BR-3. As to the kind of experiment: Inhibitory concentration against SKBr3 cell line. In kind it is functional, cell-based. The settings on record: Homo sapiens. Summed up: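 Sulforhodamine B growth assay in SKBr3 cells grown in DME:F12 with 10% FBS at 37 °C, 5% CO2, attached overnight. Drug or DMSO was added in triplicate and serially diluted 1:1. Cells were grown 72 h, fixed with TCA and stained with 0.4% SRB.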

In assay [6] the target is T1, Heat shock protein HSP 90-alpha. Nature of the assay: Effective concentration of compound against heat shock protein HSP90 determined in normal brain cells.
The target is the same in assay [7]. Nature of the assay: Effective concentration of compound against heat shock protein HSP90 determined in normal heart cells.
Assay [8] has the same target. Nature of the assay: Effective concentration of compound against heat shock protein HSP90 determined in normal lung cells.

What is called pEC50 is −log10 of the EC50, conventionally taken in molar units. Usually pIC50 stands for the negative decadic logarithm of the IC50, by convention in mol/L. Read a low pIC50 as a high IC50. As usually defined, the IC50 is the concentration that gives 50% inhibition. A low value points to higher potency. As for `C#CCCCn1c(Sc2cc(OC)c(OC)c(OC)c2)nc2c(N)ncnc21`, the negative logarithm of the EC50 (pEC50) in assay [1] is 5.38; in assay [3], 5.55; in [4], 5.82. Also, the values for the negative logarithm of the IC50 (pIC50) in the assay with RPTEC [2] and in the assay on SK-BR-3 were 3.92 and 4.57, respectively. On Heat shock protein HSP90, this compound registered an IC50 of 22.3 µM. Also, the Selectivity with RPTEC [5] is given as 4.4.

For the compound `C#CCCCn1c(Sc2cc(OC)ccc2I)nc2c(N)ncnc21`, the pEC50 in assay [1] was 7.52; in assay [6], 4.52; in assay [7], 4.57; in [4], 7.30; in [8], 4.53. For the same compound, the pIC50 is 5.48 with RPTEC [2] and 6.24 with SK-BR-3.

Turning to `C#CCCCn1c(Sc2cc(OC)ccc2Br)nc2c(N)ncnc21`, the pEC50 in assay [1] is 6.89; in assay [6], 4.84; in [7], 4.53; in assay [4] it was 7.15; in assay [8] it was 4.56. Also, the pIC50 in the assay with RPTEC [2] was 5.09; in the assay on SK-BR-3, 5.96. Moreover, the IC50 at Heat shock protein HSP90 was determined as 1.45 µM. The compound further yielded a Selectivity in the assay with RPTEC [5] of 7.4.

Consider `C#CCCCn1c(Sc2cc(OC)c(OC)c(OC)c2)nc2c(N)nc(F)nc21`, for which the pEC50 was 5.70 in [1], 5.66 in assay [3] and 5.82 in assay [4]. On Heat shock protein HSP90, this compound had a half-inhibitory concentration (IC50) of 20.9 µM. The negative-log IC50 (pIC50) in the assay on SK-BR-3 was 4.74.

Take `C#CCCCn1c(Sc2cc(OC)ccc2OC)nc2c(N)ncnc21`: the pEC50 in [1] was 6.80; in assay [6] it was 4.52; in assay [7], 4.18; in assay [4], 6.72; in assay [8], less than 4.12. The pIC50 was 4.50 in the assay on RPTEC [2] and 5.72 in the assay on SK-BR-3. On Heat shock protein HSP90, this compound had a 50% inhibitory concentration (IC50) of 3.2 µM. Also, the Selectivity in the assay on RPTEC [5] is recorded as 16.5.

Consider `COc1cc(Cc2nc3c(N)ncnc3n2CCOC(C)C)cc(OC)c1OC`, for which the pEC50 is 5.29 and 5.44 in [1]; 5.24 in [3]. In addition, the pIC50 was less than 3.70 with RPTEC [2] and 4.15 in the assay with SK-BR-3. The same compound showed a half-inhibitory concentration (IC50) on Heat shock protein HSP90 of 28.7 µM. The compound also returned a Selectivity in the assay with RPTEC [5] greater than 100.

Turning to `C#CCCCn1c(Sc2cc3c(cc2Br)OCO3)nc2c(N)ncnc21`, the pEC50 was 7.70 in assay [1]; 4.40 in assay [6]; 4.19 in assay [7]; 7.52 in assay [4]; 4.83 in assay [8]. The pIC50 in the assay on RPTEC [2] is 5.39; in the assay on SK-BR-3 it was 6.70. On Heat shock protein HSP90, this compound registered an IC50 of 0.3 µM. Besides, the Selectivity with RPTEC [5] is 20.5.
